Consider four compounds from publication PMC5689172 (Biochemistry and Biophysics Reports, 2016).

The structures appear in SMILES notation. In brackets after ≈: the same amount, converted by molar mass. Where two headings read alike, the source gives them in different places.

The nature of one data set: Cytotoxicity, MTT assay. Particulars: human, MRC-5 cells (normal embryonic lung cell line). The class given is cell-based.
For a further data set, the system named is MRC-5 cell line. Put plainly: Cytotoxicity, MTT assay. The data set is classed as cell-based. The conditions noted are these: MRC-5 normal cells, MTT.
The subject of the next data set is diploid fungi and yeast. As to the kind of experiment: Antimicrobial activity, agar dilution method, summarised over the group. The class given is cell-based, Candida albicans. Particulars: Saccharomyces cerevisiae, ATCC2601|ATCC90028. The essentials: (§1)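 Test compound in DMSO, mixed with Mueller–Hinton broth, two-fold serially diluted, and incorporated into MH agar at final 0.25–256 μg/mL. Agar with 0.5% DMSO served as reagent control. Organisms were grown overnight in MH broth at 37 °C, diluted in normal saline to 0.5 McFarland (1.5×10⁸ CFU/mL), and inoculated onto plates. Plates were incubated at 37 °C for 24–48 h, then MIC was recorded.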

Data set [1] has as its system S. Typhimurium ATCC 13311. Put plainly: Antimicrobial activity, agar dilution method. The conditions noted are these: Salmonella enterica, ATCC13311|TYPHIMURIUM
The data set is classed as cell-based. The essentials:
as §1

The next data set deals with S. aureus ATCC 29213. Put plainly: Antimicrobial activity, agar dilution method. Particulars: Staphylococcus aureus, ATCC29213. The data set is classed as cell-based. The method, boiled down: as §1
The subject of the next data set is M. morganii. Put plainly: Antimicrobial activity, agar dilution method. The conditions noted are these: Morganella morganii. The data set is classed as cell-based. The method, boiled down: as §1
Another data set deals with C. freundii. As to the kind of experiment: Antimicrobial activity, agar dilution method. Particulars: Citrobacter freundii. The class given is cell-based. The essentials: as §1
The next data set has as its system E. faecalis ATCC 29212. Put plainly: Antimicrobial activity, agar dilution method. The class given is cell-based. Particulars: Enterococcus faecalis, ATCC29212. The method, boiled down:
as §1

The subject of another data set is P. stutzeri ATCC 17587. As to the kind of experiment: Antimicrobial activity, agar dilution method. The data set is classed as cell-based, Pseudomonas stutzeri. The conditions noted are these: Stutzerimonas stutzeri, ATCC17587. The essentials: as §1
The test system of a further data set is B. cereus. Put plainly: Antimicrobial activity, agar dilution method. The class given is cell-based. Particulars: Bacillus cereus. The essentials: as §1
Another data set deals with L. monocytogenes. Put plainly: Antimicrobial activity, agar dilution method. The class given is cell-based. The conditions noted are these: Listeria monocytogenes. The method, boiled down:
as §1

In data set [2] the test system is twenty-seven strains of microorganisms. The class given is cell-based. The method, boiled down:
as §1

For data set [3], the system named is C. diphtheriae NCTC 10356. As to the kind of experiment: Antimicrobial activity, agar dilution method. The class given is cell-based. Particulars: Corynebacterium diphtheriae, NCTC10356. The method, boiled down: as §1
Another data set deals with P. shigelloides. As to the kind of experiment: Antimicrobial activity, agar dilution method. Particulars: Plesiomonas shigelloides, P. shigelloides; agar dilution. The class given is cell-based.
For data set [4], the system named is S. putrefaciens ATCC 8071. As to the kind of experiment: Antimicrobial activity, agar dilution method. The class given is cell-based. Particulars: Shewanella putrefaciens, ATCC8071. The method, boiled down: as §1
A further data set has as its system Gram-negative bacteria. As to the kind of experiment: Antimicrobial activity, agar dilution method, summarised over the group. The data set is classed as cell-based. The method, boiled down:
as §1

The test system of another data set is S. cerevisiae ATCC 2601. As to the kind of experiment: Antimicrobial activity, agar dilution method. The data set is classed as cell-based. The conditions noted are these: Saccharomyces cerevisiae, ATCC2601. The essentials: as §1
The next data set has as its system P. aeruginosa ATCC 27853. As to the kind of experiment: Antimicrobial activity, agar dilution method. The data set is classed as cell-based, Pseudomonas aeruginosa. The conditions noted are these: Pseudomonas aeruginosa, ATCC27853. The essentials:
as §1

Data set [5] has as its system K. pneumoniae ATCC 700603. Put plainly: Antimicrobial activity, agar dilution method. Particulars: Klebsiella pneumoniae, ATCC700603. The class given is cell-based. The method, boiled down:
as §1

The test system of another data set is E. faecalis ATCC 33186. As to the kind of experiment: Antimicrobial activity, agar dilution method. The data set is classed as cell-based. The conditions noted are these: Enterococcus faecalis, ATCC33186. The essentials: as §1
The next data set has as its system E. coli ATCC 25922. As to the kind of experiment: Antimicrobial activity, agar dilution method. The class given is cell-based. Particulars: Escherichia coli, ATCC25922. The essentials:
as §1

Data set [6] concerns S. Choleraesuis ATCC 10708. As to the kind of experiment: Antimicrobial activity, agar dilution method. The conditions noted are these: Salmonella enterica, ATCC10708|CHOLERAESUIS
The class given is cell-based. The method, boiled down: as §1

The next data set deals with S. aureus ATCC 25923. Put plainly: Antimicrobial activity, agar dilution method. The data set is classed as cell-based. Particulars: Staphylococcus aureus, ATCC25923. The essentials:
as §1

For the next data set, the system named is S. marcescens ATCC 8100. As to the kind of experiment: Antimicrobial activity, agar dilution method. The class given is cell-based. Particulars: Serratia marcescens, ATCC8100. The essentials: as §1
Data set [7] concerns A. xylosoxidans ATCC 27061. Put plainly: Antimicrobial activity, agar dilution method. The data set is classed as cell-based. The conditions noted are these: Achromobacter xylosoxidans, ATCC27061. The essentials:
as §1

The subject of a further data set is S. dysenteriae. As to the kind of experiment: Antimicrobial activity, agar dilution method. The data set is classed as cell-based. Particulars: Shigella dysenteriae. The method, boiled down: as §1
The test system of the next data set is M. luteus ATCC 10240. Put plainly: Antimicrobial activity, agar dilution method. Particulars: Micrococcus luteus, ATCC10240. The class given is cell-based. The essentials:
as §1

A further data set concerns B. subtilis ATCC 6633. As to the kind of experiment: Antimicrobial activity, agar dilution method. The data set is classed as cell-based. Particulars: Bacillus subtilis, ATCC6633. The method, boiled down:
as §1

A further data set has as its system C. albicans ATCC 90028. As to the kind of experiment: Antimicrobial activity, agar dilution method. Particulars: Candida albicans, ATCC90028. The class given is cell-based. The method, boiled down: as §1
Data set [8] relates to S. epidermidis ATCC 12228. Put plainly: Antimicrobial activity, agar dilution method. The data set is classed as cell-based. Particulars: Staphylococcus epidermidis, ATCC12228. The essentials: as §1
For another data set, the system named is S. Enteritidis. Put plainly: Antimicrobial activity, agar dilution method. The conditions noted are these: Salmonella enterica. The class given is cell-based. The method, boiled down: as §1
For a further data set, the system named is A. hydrophila. As to the kind of experiment: Antimicrobial activity, agar dilution method. The class given is cell-based. Particulars: Aeromonas hydrophila. The essentials: as §1
In another data set the test system is P. aeruginosa. Particulars: anti-biofilm agent; cited from earlier work.
In a further data set the test system is E. coli. The conditions noted are these: cited from earlier work.
Data set [9] can be described thus: Antioxidant activity, DPPH radical scavenging assay. The class given is biochemical. The essentials:
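Sample solution (test compound, 1 mg/mL in DMSO) was mixed with 0.1 mM DPPH in methanol and kept 30 min in the dark. Absorbance was read at 517 nm. Radical scavenging activity (%) = [1 − Abs(sample)/Abs(control)] × 100. α-Tocopherol was the positive control.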

As to `COc1cccc2c1C(=O)c1c(O)c3c(c(O)c1C2=O)C[C@@](O)(C(=O)CO)C[C@@H]3O[C@H]1C[C@H](N)[C@H](O)[C@H](C)O1` [Doxorubicin], the IC50 at 48 h in “Cytotoxicity, MTT assay” was 0.62 ± 0.03 µM.
For the compound `Oc1c(I)cc(I)c2cccnc12` [Iodoquinol (7), iodoquinol], the cytotoxicity in words result in the data set with MRC-5 cell line is on record as “non-cytotoxic”. Also, the MIC in the data set on diploid fungi and yeast was at least 645 µM; in data set [1], over 645 µM; against S. aureus ATCC 29213, 645 µM (≈ 256 µg/mL); with M. morganii, over 645 µM; with C. freundii, over 645 µM; in the data set on E. faecalis ATCC 29212, over 645 µM. Moreover, the MIC is over 645 µM against P. stutzeri ATCC 17587; 645 µM (≈ 256 µg/mL) in the data set with B. cereus; 645 µM (≈ 256 µg/mL) in the data set with L. monocytogenes; at least 645 µM in data set [2] (most of the bacterial strains / most of the tested microorganisms); over 645 µM in [3]; 645 µM (≈ 256 µg/mL) against P. shigelloides. The MIC in data set [4] was 645 µM (≈ 256 µg/mL); in the data set on Gram-negative bacteria, at least 645 µM; against S. cerevisiae ATCC 2601, over 645 µM; against P. aeruginosa ATCC 27853, over 645 µM; in [5], over 645 µM; with E. faecalis ATCC 33186, over 645 µM. Moreover, the MIC against E. coli ATCC 25922 was over 645 µM; in data set [6], over 645 µM; with S. aureus ATCC 25923 it was 645 µM (≈ 256 µg/mL); against S. marcescens ATCC 8100, over 645 µM; in [7], over 645 µM; against S. dysenteriae it was 645 µM (≈ 256 µg/mL). Further, the MIC was 322 µM (≈ 128 µg/mL) against M. luteus ATCC 10240; 80.6 µM (≈ 32 µg/mL) against B. subtilis ATCC 6633; 645 µM (≈ 256 µg/mL) against C. albicans ATCC 90028; 645 µM (≈ 256 µg/mL) in data set [8]; over 645 µM with S. Enteritidis; 645 µM (≈ 256 µg/mL) with A. hydrophila.
Compound `O=[N+]([O-])c1ccc(O)c2ncccc12` [NQ (2), Nitroxoline] yielded an IC50 at 48 h in the data set “Cytotoxicity, MTT assay” of 88.1 ± 2.11 µM. The MIC in data set [1] turned out to be 21 µM (≈ 4 µg/mL); against S. aureus ATCC 29213, 42.1 µM (≈ 8 µg/mL); in the data set on M. morganii it was 42.1 µM (≈ 8 µg/mL); in the data set with C. freundii, 21 µM (≈ 4 µg/mL); in the data set on E. faecalis ATCC 29212, 42.1 µM (≈ 8 µg/mL); in the data set on P. stutzeri ATCC 17587, 10.5 µM (≈ 2 µg/mL). Besides, the MIC with B. cereus is 21 µM (≈ 4 µg/mL); against L. monocytogenes it was 42.1 µM (≈ 8 µg/mL); in [2] (both the Gram-positive and Gram-negative bacteria), 5.26 to 84.1 µM (≈ 1 to 16 µg/mL); in data set [3], 42.1 µM (≈ 8 µg/mL); against P. shigelloides, 42.1 µM (≈ 8 µg/mL); in [4], 10.5 µM (≈ 2 µg/mL). For the same compound, the MIC in the data set with Gram-negative bacteria is 5.26 to 84.1 µM (≈ 1 to 16 µg/mL); in the data set with P. aeruginosa, 84.14 to 168.28 µM; in the data set on S. cerevisiae ATCC 2601, 42.1 µM (≈ 8 µg/mL); in the data set with P. aeruginosa ATCC 27853 it was 84.1 µM (≈ 16 µg/mL); in [5], 84.1 µM (≈ 16 µg/mL); in the data set on E. coli it was 42.07 µM (≈ 8 µg/mL). Also, the MIC came out at 42.1 µM (≈ 8 µg/mL) against E. faecalis ATCC 33186; 21 µM (≈ 4 µg/mL) in the data set with E. coli ATCC 25922; 84.1 µM (≈ 16 µg/mL) in [6]; 42.1 µM (≈ 8 µg/mL) against S. aureus ATCC 25923; 21 µM (≈ 4 µg/mL) against S. marcescens ATCC 8100; 21 µM (≈ 4 µg/mL) in data set [7]. In addition, the MIC with S. dysenteriae was determined as 21 µM (≈ 4 µg/mL); against M. luteus ATCC 10240 it was 10.5 µM (≈ 2 µg/mL); with B. subtilis ATCC 6633 it was 42.1 µM (≈ 8 µg/mL); against C. albicans ATCC 90028, 42.1 µM (≈ 8 µg/mL); in [8], 42.1 µM (≈ 8 µg/mL); in the data set on S. Enteritidis, 21 µM (≈ 4 µg/mL). Further, the MIC against A. hydrophila was determined as 5.26 µM (≈ 1 µg/mL). Further, the “antioxidant activity in words” value in data set [9] was “inactive antioxidants”.
On to `Cc1c(C)c2c(c(C)c1O)CC[C@@](C)(CCC[C@H](C)CCC[C@H](C)CCCC(C)C)O2` [α-tocopherol, α-Tocopherol], for which the IC50 in data set [9] (read-out: RSA IC50, 30 min, 517 nm) is 13.5 µM.
